ChEMBL document CHEMBL4715770, “Inhibition of Low Molecular Weight Protein Tyrosine Phosphatase by an Induced-Fit Mechanism” (J Med Chem, 2016)
Calls of active or inactive are those of the source. The rule behind the calls is not given here.

Assays:
[1] = molecular target: T1, Dual specificity protein phosphatase 23 (Homo sapiens, UniProt Q9BVJ7); experiment: Inhibition of His-tagged VHZ (unknown origin) expressed in Escherichia coli BL21 cells using para-nitrophenyl phosphate as substrate incubated for 5 to 10 mins by microplate reader based spectrophotometric analysis
T1 sequence (Q9BVJ7 whole entry): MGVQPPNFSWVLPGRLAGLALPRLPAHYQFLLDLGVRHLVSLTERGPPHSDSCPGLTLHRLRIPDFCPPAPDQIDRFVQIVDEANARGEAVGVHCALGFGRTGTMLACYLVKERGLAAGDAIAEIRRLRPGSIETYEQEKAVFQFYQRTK

[2] = Inhibition of His-tagged PTP-H1 (unknown origin) expressed in Escherichia coli BL21 cells using para-nitrophenyl phosphate as substrate incubated for 5 to 10 mins by microplate reader based spectrophotometric analysis; design: species or system Homo sapiens
How it was run: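 Enzyme at 5-20 nM was added to substrate plus a range of inhibitor concentrations and run 5-10 min at room temperature. Quenched with 5N NaOH and p-nitrophenol read at 405 nm (ε 18,000 M-1cm-1), with a no-enzyme background correction. IC50 from curve fitting.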

[3] = molecular target: T2, Low molecular weight phosphotyrosine protein phosphatase (Homo sapiens, UniProt P24666); experiment: Inhibition of His-tagged LMW-PTP isoform A (unknown origin) expressed in Escherichia coli BL21 cells using para-nitrophenyl phosphate as substrate incubated for 5 to 10 mins by microplate reader based spectrophotometric analysis
T2 sequence (P24666 whole entry): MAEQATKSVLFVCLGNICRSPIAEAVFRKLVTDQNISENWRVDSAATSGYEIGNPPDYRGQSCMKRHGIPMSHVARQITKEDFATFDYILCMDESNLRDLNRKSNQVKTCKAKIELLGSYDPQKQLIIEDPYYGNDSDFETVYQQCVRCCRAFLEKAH

[4] = molecular target: Tyrosine-protein phosphatase non-receptor type 13 (Homo sapiens, UniProt Q12923); experiment: Inhibition of His-tagged FAP1 (unknown origin) expressed in Escherichia coli BL21 cells using para-nitrophenyl phosphate as substrate incubated for 5 to 10 mins by microplate reader based spectrophotometric analysis
Chain of Tyrosine-protein phosphatase non-receptor type 13 (Q12923 whole entry, canonical isoform): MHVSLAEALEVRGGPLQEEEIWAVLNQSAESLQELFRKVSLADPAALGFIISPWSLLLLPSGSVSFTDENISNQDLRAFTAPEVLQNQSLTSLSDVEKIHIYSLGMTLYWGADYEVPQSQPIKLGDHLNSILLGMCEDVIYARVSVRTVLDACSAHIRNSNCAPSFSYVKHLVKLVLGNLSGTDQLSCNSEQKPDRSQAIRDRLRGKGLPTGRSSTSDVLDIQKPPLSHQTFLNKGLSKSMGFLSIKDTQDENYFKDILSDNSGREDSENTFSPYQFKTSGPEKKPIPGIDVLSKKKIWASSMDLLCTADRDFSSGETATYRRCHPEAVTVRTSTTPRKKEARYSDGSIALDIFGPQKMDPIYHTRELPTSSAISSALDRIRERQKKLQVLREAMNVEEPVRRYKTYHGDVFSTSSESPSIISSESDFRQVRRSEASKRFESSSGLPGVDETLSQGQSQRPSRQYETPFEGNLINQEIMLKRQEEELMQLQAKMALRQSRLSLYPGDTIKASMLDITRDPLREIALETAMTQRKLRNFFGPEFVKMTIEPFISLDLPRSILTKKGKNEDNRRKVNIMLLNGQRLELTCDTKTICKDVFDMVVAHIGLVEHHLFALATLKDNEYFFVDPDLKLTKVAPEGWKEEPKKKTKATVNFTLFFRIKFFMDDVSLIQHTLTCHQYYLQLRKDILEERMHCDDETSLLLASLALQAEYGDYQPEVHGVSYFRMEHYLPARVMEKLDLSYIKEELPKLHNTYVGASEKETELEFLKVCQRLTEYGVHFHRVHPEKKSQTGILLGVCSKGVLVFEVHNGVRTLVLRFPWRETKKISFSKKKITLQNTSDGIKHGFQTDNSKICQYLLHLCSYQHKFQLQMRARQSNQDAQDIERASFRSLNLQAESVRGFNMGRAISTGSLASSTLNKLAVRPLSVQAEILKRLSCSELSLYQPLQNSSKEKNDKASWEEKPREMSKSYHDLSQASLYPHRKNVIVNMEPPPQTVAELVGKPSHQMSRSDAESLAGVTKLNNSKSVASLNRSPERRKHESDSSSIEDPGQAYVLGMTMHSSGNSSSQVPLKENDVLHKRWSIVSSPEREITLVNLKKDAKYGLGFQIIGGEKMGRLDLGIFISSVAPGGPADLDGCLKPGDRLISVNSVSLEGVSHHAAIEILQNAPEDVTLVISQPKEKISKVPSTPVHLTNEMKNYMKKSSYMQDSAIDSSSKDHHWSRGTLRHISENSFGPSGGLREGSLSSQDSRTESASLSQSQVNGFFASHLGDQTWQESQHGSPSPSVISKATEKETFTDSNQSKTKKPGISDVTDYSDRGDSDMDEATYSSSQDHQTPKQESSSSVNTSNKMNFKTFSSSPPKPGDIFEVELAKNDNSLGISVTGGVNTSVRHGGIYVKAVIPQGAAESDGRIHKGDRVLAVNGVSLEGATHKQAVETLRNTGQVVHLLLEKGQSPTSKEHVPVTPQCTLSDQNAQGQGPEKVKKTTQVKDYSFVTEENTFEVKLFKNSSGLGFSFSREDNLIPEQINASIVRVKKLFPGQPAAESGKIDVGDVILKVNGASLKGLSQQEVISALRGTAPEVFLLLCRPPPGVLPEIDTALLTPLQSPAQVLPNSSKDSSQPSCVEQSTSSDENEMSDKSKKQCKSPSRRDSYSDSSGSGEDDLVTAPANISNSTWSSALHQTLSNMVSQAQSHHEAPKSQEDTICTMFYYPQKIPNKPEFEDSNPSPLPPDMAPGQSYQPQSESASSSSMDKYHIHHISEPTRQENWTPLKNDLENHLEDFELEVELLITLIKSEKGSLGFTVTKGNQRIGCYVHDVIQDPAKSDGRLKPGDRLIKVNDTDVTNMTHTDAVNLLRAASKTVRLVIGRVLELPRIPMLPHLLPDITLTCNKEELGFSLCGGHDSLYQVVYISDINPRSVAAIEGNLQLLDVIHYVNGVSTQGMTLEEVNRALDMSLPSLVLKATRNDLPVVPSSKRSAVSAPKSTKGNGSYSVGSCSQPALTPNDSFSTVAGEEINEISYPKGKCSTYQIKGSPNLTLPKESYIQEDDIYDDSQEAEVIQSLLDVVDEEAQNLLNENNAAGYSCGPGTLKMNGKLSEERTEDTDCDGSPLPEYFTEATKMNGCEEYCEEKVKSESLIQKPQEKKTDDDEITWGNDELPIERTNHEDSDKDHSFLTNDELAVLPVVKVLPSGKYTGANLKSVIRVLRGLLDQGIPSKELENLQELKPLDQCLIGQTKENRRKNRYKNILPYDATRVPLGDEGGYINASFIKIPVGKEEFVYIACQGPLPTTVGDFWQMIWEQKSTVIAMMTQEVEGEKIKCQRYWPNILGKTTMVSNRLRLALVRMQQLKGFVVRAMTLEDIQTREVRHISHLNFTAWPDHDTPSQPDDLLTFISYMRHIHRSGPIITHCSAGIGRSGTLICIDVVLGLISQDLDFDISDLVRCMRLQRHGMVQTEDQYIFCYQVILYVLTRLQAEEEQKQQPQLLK

[5] = molecular target: T2, Low molecular weight phosphotyrosine protein phosphatase; experiment: Competitive inhibition of LMW-PTP isoform B (unknown origin) using para-nitrophenyl phosphate as substrate by Lineweaver-Burk plot analysis
How it was run: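 Recombinant His-tagged LMW-PTP from E. coli, Ni-NTA then Sephadex G75 purified. pNPP hydrolysis in 50 mM 3,3-dimethylglutarate buffer, pH 7.0, 25 °C. Reaction started by adding enzyme to mixes of varied pNPP and varied inhibitor concentrations, run 5-10 min, quenched with 5N NaOH. p-Nitrophenol read at 405 nm, blank without enzyme subtracted. Ki from enzyme-kinetics fitting.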

[6] = molecular target: T2, Low molecular weight phosphotyrosine protein phosphatase; experiment: Competitive inhibition of His-tagged LMW-PTP isoform A (unknown origin) expressed in Escherichia coli BL21 cells using para-nitrophenyl phosphate as substrate by Lineweaver-Burk plot analysis
How it was run: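 Recombinant enzyme Ni-NTA purified (Tris pH 7.8, 500 mM NaCl, 250 mM imidazole elution), then Sephadex G75. pNPP hydrolysis in 50 mM 3,3-dimethylglutarate, pH 7.0, 25 °C. Enzyme added last to mixes of varied pNPP and inhibitor concentrations, 5-10 min, NaOH quench. p-nitrophenol read at 405 nm (ε 18,000 M-1cm-1), no-enzyme blank subtracted. Ki fitted by enzyme-kinetics regression.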

[7] = molecular target: T3, RNA polymerase II subunit A C-terminal domain phosphatase SSU72 (Homo sapiens, UniProt Q9NP77); experiment: Inhibition of His-tagged SSu72 (unknown origin) expressed in Escherichia coli BL21 cells using para-nitrophenyl phosphate as substrate incubated for 5 to 10 mins by microplate reader based spectrophotometric analysis
T3 sequence (Q9NP77 whole entry): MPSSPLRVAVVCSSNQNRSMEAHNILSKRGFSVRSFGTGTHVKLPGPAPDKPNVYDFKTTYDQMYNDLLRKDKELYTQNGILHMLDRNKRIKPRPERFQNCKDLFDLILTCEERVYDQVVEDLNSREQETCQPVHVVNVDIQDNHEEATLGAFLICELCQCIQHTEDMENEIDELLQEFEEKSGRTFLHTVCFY

[8] = molecular target: Low molecular weight phosphotyrosine protein phosphatase (Homo sapiens) (UniProt P24666); experiment: Inhibition of LMW-PTP isoform A in human HepG2 cells assessed as increase in insulin-induced Akt phosphorylation at 16 uM pretreated for 2 hrs followed by insulin stimulation and measured after 30 mins by Western blot analysis; type: cell-based
How it was run: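 HepG2 cells in DMEM with 10% FBS at 37 °C and 5% CO2 were grown to 60-80% confluence and serum-starved overnight. They were given vehicle or compound for 2 h, then 50 nM insulin for 30 min. Lysates were run on 10% SDS-PAGE and immunoblotted for phospho-AKT and total AKT with ECL detection. Densitometric pAKT/AKT ratios were normalized to vehicle.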

| SMILES | IC50 [3] [µM] | also measured |
| --- | --- | --- |
| O=C(Nc1cnc2ccccc2c1)C(c1ccccc1)S(=O)(=O)O (stereo unspecified) | – | IC50 [1]: > 200 µM; IC50 [2]: > 200 µM |
| O=C(Nc1ccccc1)C(c1ccccc1)S(=O)(=O)O (stereo unspecified) | > 100 | – |
| Cc1ccc(C(C(=O)Nc2nc3ccccc3s2)S(=O)(=O)O)cc1 (stereo unspecified) | 91.4 | – |
| O=C(Nc1nccs1)C(c1ccccc1)S(=O)(=O)O (stereo unspecified) | 72 | – |
| O=C(Nc1nc2ccccc2s1)C(c1cccc(F)c1)S(=O)(=O)O (stereo unspecified) | 50 | – |
| O=C(Nc1ccc2nc(C(F)(F)F)[nH]c2c1)C(c1ccccc1)S(=O)(=O)O (stereo unspecified) | – | IC50 [4]: > 200 µM; IC50 [2]: > 200 µM |
| CCCNC(=O)C(c1ccccc1)S(=O)(=O)O (stereo unspecified) | > 200 | – |
| CCOC(=O)c1ccc2nc(NC(=O)C(c3ccccc3)S(=O)(=O)O)sc2c1 (stereo unspecified) | 3.1 | – |
| O=C(Nc1nc2ccccc2s1)C(c1ccccc1)S(=O)(=O)O (stereo unspecified) | – | Ki [5]: 1.7 µM; Ki [6]: 3.2 µM; IC50 [7]: 69.9 µM; IC50 [2]: > 200 µM |
| O=C(Nc1ccc(N2CCOCC2)cc1)C(c1ccccc1)S(=O)(=O)O (stereo unspecified) | – | IC50 [1]: > 200 µM; IC50 [2]: > 200 µM |
| O=C(Cc1ccccc1)Nc1nc2ccc([N+](=O)[O-])cc2s1 | > 100 | inhibition [8]: inactive |
| O=C(Nc1nc2ccccc2s1)C(c1ccc(Br)cc1)S(=O)(=O)O (stereo unspecified) | 106 | – |

Further lines, with some results ahead:

| IC50 [3] [µM] | SMILES | also measured |
| --- | --- | --- |
| > 200 | Cc1ccccc1C(C(=O)Nc1nc2ccccc2s1)S(=O)(=O)O (stereo unspecified) | – |
| > 200 | O=C(Nc1nc2ccccc2s1)C(c1cccc(C(F)(F)F)c1)S(=O)(=O)O (stereo unspecified) | – |
| > 200 | O=C(Nc1nc2ccccc2s1)C(c1ccccc1Cl)S(=O)(=O)O (stereo unspecified) | – |
| > 200 | N#Cc1cccc(C(C(=O)Nc2nc3ccccc3s2)S(=O)(=O)O)c1 (stereo unspecified) | – |
| > 200 | O=C(Nc1nc2ccccc2s1)C(c1cccc([N+](=O)[O-])c1)S(=O)(=O)O (stereo unspecified) | – |
| > 200 | O=C(Nc1nc2ccccc2s1)C(c1ccccc1F)S(=O)(=O)O (stereo unspecified) | – |
| > 200 | Cc1cccc(C(C(=O)Nc2nc3ccccc3s2)S(=O)(=O)O)c1 (stereo unspecified) | – |
